High-throughput results from PubChem.
p47phox inh: inhibitors of human p47phox binding. p47phox/p22phox peptide binding, fluorescence polarization, 2 h. inhibition, % at 24.7 µM. actives 0.53% (n = 220,000). AID 1274;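 active = inhibition above about 30%, limit read from the data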
Hck-Nef inh: blocks Nef-activated human Hck kinase. P08631. Recombinant Hck-YEEI plus Nef, Z-Lyte FRET kinase assay. inhibition, % at 20 µM. actives 0.68% (n = 220,000);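 active = Hck-Nef kinase inhibition above about 50%, limit read from the data; inactive = inhibition below that limit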
Target sequence (P08631 whole entry, looked up): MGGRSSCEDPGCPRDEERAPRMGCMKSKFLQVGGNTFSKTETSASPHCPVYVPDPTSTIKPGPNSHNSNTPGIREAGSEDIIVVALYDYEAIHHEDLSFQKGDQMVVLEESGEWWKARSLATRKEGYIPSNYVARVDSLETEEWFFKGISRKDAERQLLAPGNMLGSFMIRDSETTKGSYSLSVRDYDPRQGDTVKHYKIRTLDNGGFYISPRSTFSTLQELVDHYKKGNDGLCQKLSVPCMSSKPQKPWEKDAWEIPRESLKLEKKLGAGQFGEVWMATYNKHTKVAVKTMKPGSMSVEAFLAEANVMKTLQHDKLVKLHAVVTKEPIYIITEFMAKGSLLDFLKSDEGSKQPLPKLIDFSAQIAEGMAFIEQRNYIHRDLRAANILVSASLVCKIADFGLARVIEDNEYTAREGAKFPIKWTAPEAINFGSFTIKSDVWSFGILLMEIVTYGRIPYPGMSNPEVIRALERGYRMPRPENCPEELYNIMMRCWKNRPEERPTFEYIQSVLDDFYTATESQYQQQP
WT yeast gro inh: growth inhibition of WT yeast, mitochondrial fusion screen. mitochondrial fusion phenotypic screen, WT strain. inhibition, % at 10 µM. actives 2.1% (n = 190,000). AID 1362; in the data active = inhibition above about 58%; tested in S. cerevisiae
Calb biofilm kill: mixtures killing C. albicans biofilm | C. albicans biofilm persisters + clotrimazole, fluorescence viability; primary screen in compound mixtures of four per well | actives 0.02% (n = 120,000) | inhibition, % at 7.6 µM;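 active = inhibition above 30.3% in the primary screen of four-compound pools, then above 30% when the compound was retested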;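 note: compounds exposed to preformed 24 h biofilms for 48 h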
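Test system: C. albicans biofilms. Buffer or medium: RPMI/MOPS medium, pH 7.0. Timing: 48 h compound exposure at 37 °C. Technique: Alamar Blue fluorescence. Evaluation: percent inhibition of biofilm viability.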
RAM network inh: blocks the yeast RAM network; S. cerevisiae dse1pr::URA3 reporter, 5-FOA growth OD615, 2 d; analog-sensitive cbk1-as2 kinase mutant strain; inhibition, % at 50 µM; actives 1.8% (n = 190,000);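 active = inhibition above a set limit, 3 SD over mean compound inhibition, cut at about 8.4% in these data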;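 note: inhibition rescues growth on 5-FOA so higher OD means more RAM inhibition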
Arbovirus anti: blocks arbovirus infection | arbovirus infection cell-based antiviral screen | inhibition, % at 10 µM | actives 0.37% (n = 200,000) | AID 1251; in the data active = inhibition above about 30%
A number is an active result; 0 = inactive; - = no result given; ! = a repeat was not active. Most compounds without a hit are left out; they make up all but 4.6% or so of the library.

SMILES	p47phox inh	Hck-Nef inh	WT yeast gro inh	Calb biofilm kill	RAM network inh	Arbovirus anti
Cc1noc(C)c1COc1cccc(C(=O)OC(C)C(=O)Nc2c(C)n(C)n(-c3ccccc3)c2=O)c1 (stereo not given)	0	0	0	0	0	0
O=C(NCCNC(=O)c1cc(OCC(F)(F)F)ccc1OCC(F)(F)F)Nc1ccccc1	0	0	0	-	8.7	0
O=C(NCCc1ccccc1)Nc1cccc(Cl)c1	0	0	0	0	0	0
CC(C)(C)C1CCc2c(sc(NC(=O)CSc3ncn[nH]3)c2C#N)C1 (stereo not given)	0	0	93	0	0	0
Cc1ccc2nc(N(CCCN(C)C)C(=O)COc3ccc(Cl)cc3)sc2c1	0	0	91.0	0	0	0
CCc1cccc(N(C(=O)c2csnn2)C(C(=O)NC(C)(C)CC)c2ccccn2)c1 (stereo not given)	0	0	0	0	0	0
CC1(C)C(=O)Nc2ccccc2N1C(=O)COC(=O)C1CCCCC1	31.9	0	0	-	0	0
COc1cccc(C(C(=O)NC(C)(C)C)N(CC(C)C)C(=O)CCC(=O)Nc2cc(C)on2)c1OC (stereo not given)	0	0	0	0	0	0
Cc1ccc(C(C)C)c(OCc2nc(-c3nonc3N)no2)c1	166	0	0	-	0	0
O=C1C(Nc2ccccc2)=C/C(=N/S(=O)(=O)c2cccs2)c2ccccc21	0	0	98.7	0	0	0
COc1ccccc1/C=C1\NC(=S)N(CC2CCCO2)C1=O (stereo not given)	0	0	0	-	0	0
COc1ccc(CNC(=O)C2CCN(S(C)(=O)=O)CC2)c(OC)c1	0	0	0	0	0	0
Cc1cc(C)cc(-n2cccc2/C=C2/C(=N)N3C(=NC2=O)SN=C3S(C)(=O)=O)c1	0	0	0	0	0	0
C[c-]1[c-](C)[c-](C)[c-](C)[c-]1C.[Fe].c1cc2nccc(N3CCCC3)[c-]2c1 (stereo not given)	30.4!	0	-	0	-	-
COCc1c(C(=O)OC/C(O)=C(\C#N)c2nc3ccccc3[nH]2)oc2ccccc12	0	0	0	0	0	0
CC(C)CC(NC(=O)CC12CC3CC(CC(C3)C1)C2)C(=O)NC1=NCCS1 (stereo not given)	0	0	0	0	0	0
O=C(COC(=O)c1cccnc1Cl)c1ccc(OC(F)F)cc1	0	0	0	0	0	0
COCCNC(=O)C(c1cccc(OC)c1)N(Cc1cccs1)C(=O)Cn1nnc2ccccc21 (stereo not given)	0	0	0	-	8.6	0
Cc1ccc2nc(-c3ccccc3)c(CC(=O)O)c(C(=O)O)c2c1	0	0	0	0	0	0
Cc1cc(N2CCN(C(=O)c3ccco3)CC2)n2ncc(-c3ccccc3)c2n1	0	0	93	-	0	0
COc1ccccc1-c1nnc(SCC(=O)NCc2c(C)c(Cl)cc(C(C)C)c2O)o1	0	0	78	-	0	0
COc1ccc(N2CCN(c3oc(COc4ccccc4)nc3C#N)CC2)cc1	0	0	0	-	10	0
S=c1[nH]ccn1Cc1ccccc1	0	0	0	0	0	0
O=C1CCCC(O)=C1N=Nc1ccc2c(c1)OCO2	0	0	0	0	0	0
CN1/C(=C\C(=O)COC(=O)c2ccc([N+](=O)[O-])o2)C(C)(C)c2ccccc21	-	0	94	0	0	0
SMILES	p47phox inh	Hck-Nef inh	WT yeast gro inh	Calb biofilm kill	RAM network inh	Arbovirus anti
COc1ccc(-c2oc3cc(O)c(OC)c(O)c3c(=O)c2OC)cc1	0	0	-	0	-	-
COc1cc2c(cc1NC(=O)CN1C(=O)NC3(CCc4ccccc43)C1=O)oc1ccccc12 (stereo not given)	0	0	66	-	0	0
Cn1c(O)c(N=NC(=O)c2cccc(S(=O)(=O)N3CCCCC3)c2)c2ccccc21	0	0	0	0	8.9	0
CCc1ccc(NC(=O)Nc2cccc(OC)c2)cc1	0	0	0	0	0	0
Cc1cccc2nc(COc3ccc(Cl)c4cccnc34)cn12	0	0	0	0	0	0
COc1ccc2cc(CCNC(=O)c3ccc(Br)o3)c(=O)[nH]c2c1	0	0	0	-	0	0
CCOC(=O)c1ccc(NC(=O)CCc2nc(-c3ccccc3)no2)cc1	0	0	0	-	9.5	0
Cc1ccccc1CCN(C(=O)Cn1nnc2ccccc21)C(C(=O)NCC1CCCO1)c1nc2ccccc2n1C (stereo not given)	45	0	0	0	0	0
Clc1cc(Cl)cc(CSc2nnc(-c3sccc3-n3cccc3)o2)c1	0	0	0	-	0	0
CCc1ccc(NC(=O)C2C3/C=C\CCCCC32)cc1 (stereo not given)	0	0	0	0	0	0
CC(C)(C)c1ccc(-c2ncccc2O)cc1	0	0	0	0	0	0
Cc1c(C(=O)O)cccc1-n1c(C)cc(/C=N/Nc2ccc([N+](=O)[O-])cn2)c1C	0	62	-	0	-	-
Cc1cccnc1Nc1nc(-c2ccc(O)c(O)c2)cs1	0	0	0	-	0	0
C/C(=N\Nc1nc2ccccc2[nH]1)c1ccc(N2CCOCC2)cc1	0	0	0	0	0	0
Cc1cc(N)ccc1N1CCCC1	97	0	0	-	0	0
Cc1cc(NS(=O)(=O)c2ccc(Nc3nc(-c4sc(C)nc4C)cs3)cc2)no1	0	0	0	-	0	0
CCCCNC(=O)/C=C/c1ccc(OC)c(Br)c1	0	0	0	-	9.6	0
COC(=O)c1sc(N2CCN(c3ccc(Cl)cc3)CC2)nc1N	0	0	0	0	0	0
Cc1cc(-c2ccccc2)nc(=O)[nH]1	0	0	0	-	0	0
Cc1ccc(N(CC(N)=O)C2SC(=O)N(Cc3ccccc3)C2=O)cc1 (stereo not given)	0	0	0	-	9.4	0
O=C(COc1ccccc1)Nc1ccccc1Oc1ccccc1	0	0	62	0	0	0
CCc1ccc(NC(=S)NCc2cccnc2)cc1	0	0	-	0	-	-
CC1CCCN(S(=O)(=O)c2ccc(C(=O)Nc3ccccc3-c3nc4ccccc4[nH]3)cc2)C1 (stereo not given)	0	0	0	0	9.8	0
Cc1cccc(C(=O)Nc2nc(C)c(C(=O)Nc3ccc4c(c3)CCC4)s2)c1	0	0	0	-	8.6	0
CC(C)(C)NC(=O)C(c1cccs1)N(Cc1ccc(F)cc1)C(=O)c1csnn1 (stereo not given)	-	0	0	0	0	0
SMILES	p47phox inh	Hck-Nef inh	WT yeast gro inh	Calb biofilm kill	RAM network inh	Arbovirus anti
COc1cccc(OC)c1-c1nn2c(-c3cc(-c4ccccc4)n[nH]3)nnc2s1	54	0	0	-	0	0
CCN(c1ccccc1)S(=O)(=O)c1cc(C(=O)Oc2ccc3c(C)cc(=O)oc3c2)ccc1C	0	55.7	0	0	0	0
O=C(O)c1ccc(COc2ccccc2/C=C2\NC(=O)N(Cc3ccccc3)C2=O)cc1	0	0	0	0	0	0
O=C(N/N=C/c1coc2ccccc2c1=O)c1ccccc1Br	0	0	0	0	0	0
CC(C)Oc1ccc(C(CC(=O)O)NC(=O)C(Sc2ccccc2)c2ccccc2)cc1 (stereo not given)	0	0	0	0	0	0
COc1ccc(/C=C/C(=O)NCC(=O)N/N=C/c2cc(Br)ccc2OC)cc1	100.9	0	0	-	0	0
Cc1nc2cc(NC(=O)Nc3cccc4ccccc34)ccc2n1C	0	0	0	0	0	0
